Assay outcomes as filed in PubChem.
Ins promoter up: insulin promoter activators in MIN6 cells, imaging, high-content screening, mouse beta cells; MIN6 insulin promoter-GFP reporter; active compounds read high; z-score at 5 µM; 190,000 compounds, 0.3% hits; AID 1625, 2009;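 active means z-score above 3 at 5 µM with at least 500 cells counted in the well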
Cl transport mod: KCC2 cotransporter modulators, thallium flux, primary screen, cell-based, HEK293 KCC2, FluoZin-2 fluorescence, MLSMR | KCC2 cells, thallium flux FluoZin-2 fluorescence | AID 1456, 2008 | B-score of Tl+ flux slope (higher = more flux/activation; lower = inhibition) at 10 µM | Solute carrier family 12 member 5 (Homo sapiens), Q9H2X9 | 190,000 compounds, 2.2% hits;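 active means thallium flux slope and its plate-corrected score both differing from the plate sample mean at a set confidence after two filtering rounds, in either direction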;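 further: slope of fluorescence scaled to starting intensity during 10 to 20 s after thallium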
Rad51 HR inh: human RAD51 strand exchange inhibitors, primary screen, biochemical, fluorescence; hRad51 DNA strand exchange, fluorescence dequenching; AID 1385, 2008; 200,000 compounds, 0.085% hits; DNA repair protein RAD51 homolog 1 (Homo sapiens), Q06609; inhibition, % at 10 µM;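 active means inhibition above 40% at the single screening dose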
Target sequence (Q06609 whole entry, looked up): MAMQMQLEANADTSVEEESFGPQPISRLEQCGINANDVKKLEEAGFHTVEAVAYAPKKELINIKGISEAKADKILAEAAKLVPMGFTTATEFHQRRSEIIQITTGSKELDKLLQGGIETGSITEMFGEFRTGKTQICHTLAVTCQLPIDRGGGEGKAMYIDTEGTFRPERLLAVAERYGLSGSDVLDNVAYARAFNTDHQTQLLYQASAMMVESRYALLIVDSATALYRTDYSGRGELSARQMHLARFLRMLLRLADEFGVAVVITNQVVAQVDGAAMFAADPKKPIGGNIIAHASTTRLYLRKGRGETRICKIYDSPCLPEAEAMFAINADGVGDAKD
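Assay system: Human Rad51 nucleoprotein filaments preassembled on unlabelled ssDNA | Reagent: Donor/quencher-labelled 47-bp dsDNA substrate | Doses: One concentration, 10 µM final | Times: 37 °C 15-min filament assembly, 30-min compound preincubation, 15-min exchange | Technique: Fluorescein emission 520 nm, excitation 485 nm | Benchmarks: Plate control and blank wells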
SKKanGAS inh: S. pyogenes SKKanGAS growth inhibitors in kanamycin, primary screen, streptokinase expression inhibitor project, SKKanGAS strain, BacTiter-Glo luminescence. 6 h. inhibition, % at 7.5 µM. 300,000 compounds, 1.3% hits;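 active means mean replicate score, as percent of positive control median, at least 50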;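 further: strain carries kanamycin resistance gene driven by streptokinase promoter and grows in 40 µg/ml kanamycin; loss of luminescence reflects streptokinase promoter inhibition or plain growth inhibition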
WT yeast gro inh: growth inhibition of WT strain, primary screen, mitochondrial fusion inhibitor project, WT and mutant strains, chemical genetic. mitochondrial fusion phenotypic screen. AID 1362, 2008. inhibition, % at 10 µM. 190,000 compounds, 2.1% hits; in the data active means inhibition above about 58%; tested in S. cerevisiae
Autophagy mod: autophagy modulators in MEF cells, primary screen, imaging, high-content, MEF GFP-LC3 | calls only at 10 µM (by protocol) | 190,000 compounds, 0.98% hits | MEF GFP-LC3 puncta imaging; test concentration mostly 10 µM;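 active means percentage of spot-positive cells more than 3 SD above its plate mean, without a fluorescence outlier flag or 80% toxicity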
Hits are given with their value; i = inactive; nt = no result shown; + = active, no number. A selection: hits, their analogues and other compounds. The true share with any hit is near 4.2%.

SMILES | Ins promoter up | Cl transport mod | Rad51 HR inh | SKKanGAS inh | WT yeast gro inh | Autophagy mod
CCC1C(c2ccccc2)N(C)C(c2ccccc2)CC1(O)c1ccccc1 (stereo not drawn) | i | nt | i | i | 76 | i
O=C(O)CC12CSc3[nH]c(=O)sc3C1c1ccccc1OC2=O (stereo not drawn) | 3.25 | nt | i | i | i | i
COc1cc(/C=N\Nc2ccc([N+](=O)[O-])cc2)ccc1OCC(=O)Nc1ccc(C)c(C)c1 | nt | nt | nt | i | i | +
COCCn1c(SCC(=O)Nc2cccc(S(N)(=O)=O)c2)nc2cc(Cl)ccc2c1=O | nt | i | i | i | i | i
COC(=O)c1ccccc1NC(=O)c1cc(-c2cccs2)on1 | i | nt | i | i | i | +
COc1ccc(CCNC(=O)CCCOc2ccc(Cl)cc2)cc1OC | nt | nt | nt | i | nt | nt
Cc1ccc(NC(=O)C2=C(c3ccccc3)S(=O)(=O)CCS2(=O)=O)cc1 | i | i | i | i | i | i
COc1cccc(/C=C/C(=O)OCC(=O)Nc2nnc(-c3ccccc3)o2)c1 | nt | nt | nt | 63 | nt | nt
O=C(COC(=O)/C=C/c1ccccc1F)Nc1nnc(-c2ccccc2)o1 | nt | nt | nt | 68 | nt | nt
Cc1cccc2c1N(CCCOc1ccc(C(C)(C)C)cc1)C(=O)C2=O | i | i | i | i | 97 | i
Cc1cc(N=NC(=O)c2ccccc2O)c2ccccc2c1O | i | -3.5 | i | nt | i | i
C#CCOCCOCCOCCNc1nc(N2CCN(C(=O)Cn3cc(CCCN=C(N)N)nn3)CC2)nc(N2CCN(C(=O)[C@H]([C@@H](C)CC)n3cc(CCCN=C(N)N)nn3)CC2)n1 | i | i | nt | nt | i | i
NC(=S)Nc1ccc(Cl)c(Cl)c1 | i | i | i | i | nt | nt
CCOc1ccc(C(=O)NCCCN(CC)CC)cc1 | i | i | i | i | i | i
Cc1ccc(C(=O)OCC(=O)c2ccc(S(=O)(=O)N3CCCCC3)cc2)o1 | nt | nt | nt | i | nt | nt
C#CCn1c(=NC(=O)c2cc(Cl)sc2Cl)sc2cc(S(N)(=O)=O)ccc21 | i | i | i | 50 | i | i
O=C(Nc1ncc2c(n1)-c1ccccc1CC2)c1cccs1 | i | i | i | i | i | i
COc1ccc(OCCNC(=S)Nc2cccc3ccccc23)cc1 | i | nt | i | i | 60 | i
CCn1c2ccc(F)cc2c2nnc(SCCN3CCCCC3)nc21 | nt | nt | nt | i | nt | nt
CCN1CCc2nc(NC(=O)c3ccccc3)sc2C1 | i | i | nt | i | 81 | i
COc1ccc(-n2nc(C(=O)NCC(=O)NCCc3ccc(OC)c(OC)c3)c3ccccc3c2=O)cc1Cl | nt | nt | nt | i | nt | nt
O=C(CN1CCOCC1)N(c1ccccc1)c1ccc2ccccc2c1 | i | i | i | i | i | i
Nc1c(C(=O)Nc2ccccc2F)sc2nc(Cc3ccccc3)cc(C(F)(F)F)c12 | nt | i | i | i | i | +
C=CCNC(=S)NNC(=O)c1ccc([N+](=O)[O-])cc1 | i | i | i | i | i | i
Cc1sc2nc(-c3ccncc3)[nH]c(=O)c2c1-c1ccccc1 | i | i | nt | i | i | i
SMILES | Ins promoter up | Cl transport mod | Rad51 HR inh | SKKanGAS inh | WT yeast gro inh | Autophagy mod
CCC(=O)Nc1ccc(NC(=O)c2cc3ccccc3o2)c(OC)c1 | nt | nt | nt | i | nt | nt
CC(NC(=O)c1ccc(OC2CCN(C(=O)c3cccnc3)CC2)cc1)C1CC1 (stereo not drawn) | i | i | i | i | i | i
O=C(/C=C/c1ccc(Cl)cc1)NCCSc1ccccc1 | i | i | nt | i | i | i
CCCCNC(=S)NNC(=O)C12CC3CC(CC(C3)C1)C2 | i | i | 105.7 | i | i | i
COc1ccc(C2C(C(=O)Nc3ccccc3OC)=C(C)Nc3ncnn32)cc1 (stereo not drawn) | i | nt | i | i | i | +
O=C(CCCCCN1C(=O)c2ccccc2C1=O)Nc1ccc(S(=O)(=O)N2CCCCC2)cc1 | i | i | i | i | 68 | i
O=C(CSc1nnc(-c2ccncc2)n1Cc1ccco1)Nc1nc(-c2ccccc2)cs1 | i | i | i | i | i | +
OCC[C@@H]1C[C@@H](O)[C@H](O)[C@]2(CCCO2)O1 | nt | nt | i | i | nt | nt
COC(=O)Cc1cc(=O)[nH]c(Nc2nc3ccccc3o2)n1 | i | i | i | i | i | i
